{"source": "paper PMC12709667", "about": "(Journal of Clinical Pharmacology, 2025)", "key": {"BCRP": {"biological_target": "T1, BCRP (Homo sapiens, UniProt Q9UNQ0)", "T1 sequence (Q9UNQ0 1-655)": "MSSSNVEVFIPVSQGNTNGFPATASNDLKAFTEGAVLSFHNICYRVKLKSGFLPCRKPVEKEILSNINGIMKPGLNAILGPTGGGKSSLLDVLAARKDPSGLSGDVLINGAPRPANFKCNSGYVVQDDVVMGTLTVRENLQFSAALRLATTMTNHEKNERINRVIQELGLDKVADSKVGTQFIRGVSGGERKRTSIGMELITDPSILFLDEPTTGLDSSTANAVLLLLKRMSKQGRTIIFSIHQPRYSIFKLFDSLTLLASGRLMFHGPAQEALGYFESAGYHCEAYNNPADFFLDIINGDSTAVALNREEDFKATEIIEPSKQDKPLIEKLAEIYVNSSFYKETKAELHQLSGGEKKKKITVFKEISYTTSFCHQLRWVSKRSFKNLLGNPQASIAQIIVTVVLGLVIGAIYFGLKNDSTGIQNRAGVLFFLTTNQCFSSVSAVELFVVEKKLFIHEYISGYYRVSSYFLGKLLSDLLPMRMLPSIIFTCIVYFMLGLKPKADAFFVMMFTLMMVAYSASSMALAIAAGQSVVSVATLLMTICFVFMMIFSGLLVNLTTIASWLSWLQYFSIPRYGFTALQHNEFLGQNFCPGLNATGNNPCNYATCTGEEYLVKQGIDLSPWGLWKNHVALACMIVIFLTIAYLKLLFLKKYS", "test": "Transporter substrate assessment", "assay_type": "in vitro ADME"}, "CYP3A5": {"biological_target": "CYP3A5 (Homo sapiens, UniProt P20815)", "sequence (P20815 whole entry)": "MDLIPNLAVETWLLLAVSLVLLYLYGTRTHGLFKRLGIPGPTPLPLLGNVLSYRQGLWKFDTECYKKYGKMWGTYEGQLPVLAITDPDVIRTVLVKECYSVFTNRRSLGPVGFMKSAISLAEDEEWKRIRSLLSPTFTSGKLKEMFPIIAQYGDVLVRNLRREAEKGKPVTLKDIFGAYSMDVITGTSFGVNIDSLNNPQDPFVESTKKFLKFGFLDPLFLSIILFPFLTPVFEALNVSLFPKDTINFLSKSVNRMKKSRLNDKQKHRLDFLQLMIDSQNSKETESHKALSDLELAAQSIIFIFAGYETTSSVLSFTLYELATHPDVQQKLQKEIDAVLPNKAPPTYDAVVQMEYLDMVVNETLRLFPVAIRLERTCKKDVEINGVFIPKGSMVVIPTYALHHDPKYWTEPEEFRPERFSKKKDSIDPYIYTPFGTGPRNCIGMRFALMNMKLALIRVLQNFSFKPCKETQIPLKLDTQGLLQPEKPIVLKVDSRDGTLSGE", "test": "Cytochrome P450 inhibition", "assay_type": "in vitro ADME"}, "CYP2B6": {"tested_on": "CYP2B6", "assay_type": "in vitro ADME, human", "details": "up to 10 µM, three donors"}, "UGT1A1": {"biological_target": "T2, UGT1A1 (Homo sapiens, UniProt P22309)", "T2 sequence (P22309 26-533)": "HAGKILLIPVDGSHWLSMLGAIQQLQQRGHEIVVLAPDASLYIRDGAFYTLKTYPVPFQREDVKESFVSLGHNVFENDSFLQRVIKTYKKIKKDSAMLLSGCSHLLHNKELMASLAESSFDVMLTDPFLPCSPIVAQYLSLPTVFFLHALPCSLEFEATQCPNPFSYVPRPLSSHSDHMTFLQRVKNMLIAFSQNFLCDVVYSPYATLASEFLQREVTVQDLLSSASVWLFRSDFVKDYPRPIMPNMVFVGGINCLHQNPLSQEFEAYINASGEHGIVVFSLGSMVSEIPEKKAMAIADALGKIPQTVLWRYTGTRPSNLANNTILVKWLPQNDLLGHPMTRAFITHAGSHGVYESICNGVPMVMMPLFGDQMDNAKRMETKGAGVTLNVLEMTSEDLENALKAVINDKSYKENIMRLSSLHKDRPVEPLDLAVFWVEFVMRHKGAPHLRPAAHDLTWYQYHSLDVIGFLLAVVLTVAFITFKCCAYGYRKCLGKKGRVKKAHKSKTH", "test": "DDI perpetrator study: dolutegravir probe", "assay_type": "in vivo", "details": "miricorilant 400 mg once daily as perpetrator"}, "[1]": {"test": "Quantitative whole-body autoradiography tissue distribution in mice", "assay_type": "in vivo, mouse", "details": "for association of radioactivity with melanin: pigmented mice", "in_short": "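Quantitative whole-body autoradiography after dosing with [14C]-labelled test compound, in non-pigmented (albino) and partially pigmented C57 mice. Frozen carcasses were sectioned and imaged at timepoints from 1 h to 168 h postdose to measure tissue radioactivity. Melanin-containing tissues (skin, uveal tract) were included.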"}, "liver fat": {"tested_on": "liver fat", "details": "patients with presumed MASH; cited from earlier work"}, "[2]": {"test": "Animal and human ADME studies, summary of excretion", "assay_type": "in vivo", "details": "animal and human ADME studies (Abstract)"}, "[3]": {"test": "[14C] ADME study in male albino CD1 mice", "assay_type": "in vivo, mouse", "in_short": "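Male albino CD1 mice received one oral dose of 50 mg/kg (5 MBq/kg) [14C]-labelled test compound. Blood and plasma were counted for total radioactivity. Urine and faeces were collected for excretion balance, and plasma, urine and faeces were used for metabolite profiling.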"}, "CYP1A2": {"biological_target": "T3, CYP1A2 (Homo sapiens, UniProt P05177)", "T3 sequence (P05177 1-516)": "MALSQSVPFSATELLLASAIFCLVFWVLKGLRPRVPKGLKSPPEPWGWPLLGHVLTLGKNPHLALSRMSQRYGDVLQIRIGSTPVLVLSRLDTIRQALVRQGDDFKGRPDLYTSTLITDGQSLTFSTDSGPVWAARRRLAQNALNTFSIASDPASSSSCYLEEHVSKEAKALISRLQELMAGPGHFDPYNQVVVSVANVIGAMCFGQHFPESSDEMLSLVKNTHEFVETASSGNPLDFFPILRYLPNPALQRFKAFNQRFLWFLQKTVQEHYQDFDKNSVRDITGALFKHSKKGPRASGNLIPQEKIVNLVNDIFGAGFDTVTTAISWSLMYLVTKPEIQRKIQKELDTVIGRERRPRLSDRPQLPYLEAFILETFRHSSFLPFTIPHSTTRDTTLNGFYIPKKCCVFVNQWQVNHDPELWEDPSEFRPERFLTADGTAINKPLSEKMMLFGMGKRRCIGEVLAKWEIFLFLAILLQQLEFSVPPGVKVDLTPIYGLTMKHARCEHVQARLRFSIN", "assay_type": "in vitro ADME"}, "UGT1A3": {"biological_target": "T4, UGT1A3 (Homo sapiens, UniProt P35503)", "T4 sequence (P35503 29-534)": "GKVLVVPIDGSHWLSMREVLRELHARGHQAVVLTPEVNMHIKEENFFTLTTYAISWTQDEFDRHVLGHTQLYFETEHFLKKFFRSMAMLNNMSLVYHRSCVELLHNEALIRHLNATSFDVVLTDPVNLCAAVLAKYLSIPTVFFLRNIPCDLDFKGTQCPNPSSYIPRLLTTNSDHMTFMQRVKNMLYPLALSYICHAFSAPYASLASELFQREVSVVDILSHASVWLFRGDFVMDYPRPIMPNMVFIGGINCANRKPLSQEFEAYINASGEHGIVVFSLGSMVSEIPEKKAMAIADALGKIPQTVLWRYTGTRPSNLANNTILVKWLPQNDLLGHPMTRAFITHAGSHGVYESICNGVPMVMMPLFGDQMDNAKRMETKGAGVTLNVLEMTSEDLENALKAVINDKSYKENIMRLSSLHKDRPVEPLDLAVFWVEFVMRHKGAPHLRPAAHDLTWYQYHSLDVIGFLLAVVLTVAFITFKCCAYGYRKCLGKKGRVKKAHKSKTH", "test": "Phase 2 enzyme substrate assessment", "assay_type": "in vitro ADME"}}}
{"smiles": "O=c1[nH]c(=O)c(Cc2cccc(C(F)(F)F)c2)c([C@H]2CC[C@H](c3ccccc3)CC2)[nH]1", "note": "[miricorilant]", "values": [{"measurement": "Substrate of BCRP", "setting": "BCRP", "value": "not a substrate"}, {"measurement": "inhibition of CYP3A5", "setting": "CYP3A5", "value": "No inhibition"}, {"measurement": "induction of CYP2B6", "setting": "CYP2B6", "value": "no induction"}, {"measurement": "clinical inhibition of UGT1A1", "setting": "UGT1A1", "value": "does not inhibit"}, {"measurement": "radioactivity in the lens of the eye", "setting": "[1]; albino mice", "value": "not present at quantifiable levels"}, {"measurement": "radioactivity in the brain and spinal cord", "setting": "[1]; albino mice, 4 and 8 h", "value": "low levels"}, {"measurement": "time of peak tissue concentration of radioactivity", "setting": "[1]; albino mice, majority of tissues (pancreas, liver, gall bladder etc.)", "value": 4, "unit": "h"}, {"measurement": "radioactivity in the liver", "setting": "[1]; mice", "value": "high concentrations"}, {"measurement": "association of radioactivity with melanin", "setting": "[1]", "value": "no long‐term association"}, {"measurement": "association of radioactivity with melanin", "setting": "[1]; listed as [^14C]‐miricorilant", "value": "no affinity"}, {"measurement": "effect on liver fat", "setting": "liver fat", "value": "rapid and substantial reduction of liver fat"}, {"measurement": "total radioactivity recovered in urine", "setting": "[2]", "value": "< 5", "unit": "%"}, {"measurement": "recovery of radioactivity", "setting": "[3]; by 24 h postdose", "value": "quantitative recovery"}, {"measurement": "elimination of radioactivity in urine", "setting": "[3]; single oral 50 mg/kg", "value": "0.13% ± 0.04%"}, {"measurement": "fecal elimination of radioactivity", "setting": "[3]; single oral 50 mg/kg", "value": "98.7% ± 2.48%"}, {"measurement": "share of total radioactivity in plasma", "setting": "[3]; single oral 50 mg/kg", "value": 69, "unit": "%"}, {"measurement": "inhibition of CYP1A2", "setting": "CYP1A2", "value": "No inhibition"}, {"measurement": "Substrate of UGT1A3", "setting": "UGT1A3", "value": "not a substrate"}]}
